In ChEMBL document CHEMBL1133478, “Discovery of potent cyclic pseudopeptide human tachykinin NK-2 receptor antagonists” (J Med Chem, 2000):
Bridge positions count the residues as written; N and C are the ends. Square brackets hold non-standard residues; d marks the D form. Peptide text beside a SMILES is read from it. * marks the point of attachment. NH(β-GlcNAc) = CC(=O)N[C@@H]1[C@@H](O)[C@H](O)[C@@H](CO)O[C@H]1N*; Dap = NC[C@H](N)C(=O)O

Legend:
Substance-K receptor = molecular target: T1, Substance-K receptor (Homo sapiens, UniProt P21452); test: Binding affinity towards Tachykinin receptor 2
T1 sequence (P21452 whole entry): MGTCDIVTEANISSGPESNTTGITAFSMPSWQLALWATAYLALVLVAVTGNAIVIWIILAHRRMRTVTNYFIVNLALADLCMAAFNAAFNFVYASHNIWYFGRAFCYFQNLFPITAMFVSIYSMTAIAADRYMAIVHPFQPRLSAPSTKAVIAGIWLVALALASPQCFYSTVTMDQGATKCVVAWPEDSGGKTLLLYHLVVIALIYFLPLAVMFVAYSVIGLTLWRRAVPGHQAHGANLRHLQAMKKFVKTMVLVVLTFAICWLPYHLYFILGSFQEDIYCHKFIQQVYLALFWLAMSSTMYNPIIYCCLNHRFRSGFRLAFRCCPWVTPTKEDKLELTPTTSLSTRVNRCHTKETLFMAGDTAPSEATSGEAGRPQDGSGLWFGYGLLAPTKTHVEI
How it was run: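 Competition binding at human NK-2 receptor expressed in CHO cells, radioligand [125I]NKA. pKi computed with EBDA then LIGAND; mean of 2–6 experiments, each run in duplicate.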

[1] = tested on: Substance-K receptor (Oryctolagus cuniculus); test: In Vitro evaluation for the functional activity towards Tachykinin receptor 2
[2] = molecular target: Substance-P receptor (Cavia porcellus) (UniProt P30547)
[3] = molecular target: T2, Neuromedin-K receptor (Cavia porcellus) (UniProt P30098)
T2 sequence (whole entry): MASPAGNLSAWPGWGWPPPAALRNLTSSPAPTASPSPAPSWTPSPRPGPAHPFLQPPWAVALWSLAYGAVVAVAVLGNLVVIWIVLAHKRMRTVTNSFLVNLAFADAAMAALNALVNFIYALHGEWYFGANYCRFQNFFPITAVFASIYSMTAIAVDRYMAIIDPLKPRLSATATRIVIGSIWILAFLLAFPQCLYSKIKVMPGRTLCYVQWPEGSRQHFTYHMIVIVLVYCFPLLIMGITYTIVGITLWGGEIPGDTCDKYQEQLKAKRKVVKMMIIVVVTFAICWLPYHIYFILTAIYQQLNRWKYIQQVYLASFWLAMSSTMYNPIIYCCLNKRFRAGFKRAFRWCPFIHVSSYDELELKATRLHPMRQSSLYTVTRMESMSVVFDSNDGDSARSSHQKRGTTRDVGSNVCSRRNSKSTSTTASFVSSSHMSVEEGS

[4] = molecular target: T3, Substance-K receptor (Cavia porcellus) (UniProt Q64077)
T3 sequence (whole entry): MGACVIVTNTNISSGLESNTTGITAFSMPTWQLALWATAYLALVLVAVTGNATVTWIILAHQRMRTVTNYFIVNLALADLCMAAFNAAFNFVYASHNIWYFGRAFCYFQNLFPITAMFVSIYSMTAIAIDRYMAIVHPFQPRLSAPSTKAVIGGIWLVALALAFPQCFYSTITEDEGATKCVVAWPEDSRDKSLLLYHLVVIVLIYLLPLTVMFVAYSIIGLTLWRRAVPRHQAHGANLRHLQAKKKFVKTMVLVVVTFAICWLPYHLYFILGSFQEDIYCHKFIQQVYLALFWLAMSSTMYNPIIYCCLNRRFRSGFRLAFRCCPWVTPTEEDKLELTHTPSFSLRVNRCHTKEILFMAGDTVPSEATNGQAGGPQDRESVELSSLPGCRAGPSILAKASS

Sequence of Substance-P receptor (Cavia porcellus) (P30547 whole entry): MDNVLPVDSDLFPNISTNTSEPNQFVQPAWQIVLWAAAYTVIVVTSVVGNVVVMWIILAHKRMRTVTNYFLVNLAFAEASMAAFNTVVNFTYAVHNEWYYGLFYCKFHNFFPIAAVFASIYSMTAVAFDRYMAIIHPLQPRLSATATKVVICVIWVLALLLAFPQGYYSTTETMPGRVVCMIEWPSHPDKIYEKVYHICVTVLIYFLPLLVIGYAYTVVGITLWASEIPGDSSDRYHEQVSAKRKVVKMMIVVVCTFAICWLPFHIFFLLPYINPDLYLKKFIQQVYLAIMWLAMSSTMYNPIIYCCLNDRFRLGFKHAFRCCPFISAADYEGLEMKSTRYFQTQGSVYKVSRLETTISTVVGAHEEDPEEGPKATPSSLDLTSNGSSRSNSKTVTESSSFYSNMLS

Structure (SMILES) | Ki (Substance-K receptor) | pKb [1] | pKB [2] | pKB [3] | pKB [4]
O=C1CC(Cc2ccccc2)C(=O)N[C@@H](Cc2c[nH]c3ccccc23)C(=O)N[C@@H](Cc2ccccc2)C(=O)NCCN1 (mixture of isomers) | 631 nM | 5.7 | – | – | –
O=C1CCC(=O)NC(Cc2c[nH]c3ccccc23)C(=O)N[C@@H](Cc2ccccc2)C(=O)N[C@H](Cc2ccccc2)CN1 (single isomer, unassigned) | 2 nM | – | 5.7 | 6.1 | 7.8
O=C1CCC(=O)N[C@@H](Cc2c[nH]c3ccccc23)C(=O)N[C@@H](Cc2ccccc2)C(=O)NC[C@H](Cc2ccccc2)N1 | 1260 nM | 5.5 | – | – | –
O=C1CCC(=O)N[C@@H](Cc2c[nH]c3ccccc23)C(=O)N[C@@H](Cc2ccccc2)C(=O)NCCN1 | 1260 nM | 6.3 | – | – | –
O=C1CCC(=O)N[C@@H](Cc2c[nH]c3ccccc23)C(=O)N[C@@H](Cc2ccccc2)C(=O)N[C@H](Cc2ccc(F)c(F)c2)CN1 | 1.58 nM | 7.8 | – | – | –
CSCC[C@@H]1NC(=O)[C@H](CC(C)C)NC(=O)[C@@H]2CNC(=O)C[C@H](NC1=O)C(=O)N[C@@H](Cc1c[nH]c3ccccc13)C(=O)N[C@@H](Cc1ccccc1)C(=O)N2 (cyclo(DWF[Dap]LM); lactam 1-4) | 0.631 nM | 8.1 | – | – | –
O=C1CCC(=O)N[C@H](Cc2ccccc2)CNC(=O)[C@H](Cc2ccccc2)NC(=O)C(Cc2c[nH]c3ccccc23)N1 (single isomer, unassigned) | 1260 nM | 5.4 | – | – | –

Continued by falling Ki (Substance-K receptor), values first:

Ki (Substance-K receptor) | pKb [1] | pKB [2] | pKB [3] | pKB [4] | Structure (SMILES)
1260 nM | – | – | – | – | O=C1CCC(=O)N[C@@H](Cc2c[nH]c3ccccc23)C(=O)N[C@@H](Cc2ccccc2)C(=O)NC(Cc2ccccc2)CN1 (some centres not stated)
794 nM | 6.1 | – | – | – | O=C1CC(Cc2ccccc2)C(=O)NCCNC(=O)[C@H](Cc2ccccc2)NC(=O)[C@H](Cc2c[nH]c3ccccc23)N1 (mixture of isomers)
316 nM | 6.5 | – | – | – | O=C1CCC(=O)N[C@@H](Cc2c[nH]c3ccccc23)C(=O)N[C@@H](Cc2ccccc2)C(=O)N[C@H](CC2CCCCC2)CN1
20 nM | 7.1 | – | – | – | O=C1CCC(=O)N[C@@H](Cc2c[nH]c3ccccc23)C(=O)N[C@@H](Cc2ccccc2)C(=O)N[C@H](Cc2ccc(C(F)(F)F)cc2)CN1
10 nM | 6.5 | – | – | – | O=C1CCC(=O)N[C@@H](Cc2c[nH]c3ccccc23)C(=O)N[C@@H](Cc2ccccc2)C(=O)N[C@H](CCc2ccccc2)CN1
10 nM | 7.1 | – | – | – | COc1ccc(CC2CNC(=O)CCC(=O)N[C@@H](Cc3c[nH]c4ccccc34)C(=O)N[C@@H](Cc3ccccc3)C(=O)N2)cc1 (some centres not stated)
7.94 nM | 7 | – | – | – | O=C1CCC(=O)N[C@@H](Cc2c[nH]c3ccccc23)C(=O)N[C@@H](Cc2ccccc2)C(=O)N[C@H](Cc2ccc3ccccc3c2)CN1
2.51 nM | – | – | – | – | CC(=O)N[C@@H]1[C@@H](O)[C@H](O)[C@@H](CO)O[C@H]1NC(=O)C[C@@H]1NC(=O)[C@H](CC(C)C)NC(=O)[C@@H]2CNC(=O)C[C@H](NC1=O)C(=O)N[C@@H](Cc1c[nH]c3ccccc13)C(=O)N[C@@H](Cc1ccccc1)C(=O)N2 (cyclo(D(NH(β-GlcNAc))DWF[Dap]L); lactam 2-5)
0.1 nM | 8.1 | – | – | – | O=C1CCC(=O)N[C@@H](Cc2c[nH]c3ccccc23)C(=O)N[C@@H](Cc2ccccc2)C(=O)N[C@H](Cc2ccc(Cl)c(Cl)c2)CN1
